Measured values taken from ChEMBL document CHEMBL2413060, “Synthesis, biological evaluation and molecular docking studies of some pyrimidine derivatives” (2013).
Values after ≈ are worked out from the molar mass of the structure shown.

Legend:
Format in all cases: functional
[1] = tested on: HCC 2998; assay: Cytotoxicity against human HCC2998 cells assessed as growth inhibition at 10 uM; details: read-out: GI
[2] = tested on: Staphylococcus aureus; assay: Antibacterial activity against Staphylococcus aureus ATCC 6538P after 24 hrs by two-fold serial dilution method relative to ampicillin
[3] = tested on: NCI/ADR-RES; assay: Cytotoxicity against human NCI/ADR-RES cells assessed as growth inhibition at 10 uM; details: read-out: GI
How it was run: (§1)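 Single-dose screen on human tumour cell lines. Growth of treated cells is expressed as percent of untreated growth, plotted as a mean graph, and reported as percent growth inhibition.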

[4] = tested on: Candida albicans; assay: Antifungal activity against Candida albicans ATCC 2091 assessed as diameter of inhibition zone at 1 mg/ml after 48 hrs by cup diffusion method (reference value: 22 mm); details: ATCC 2091, 48 h, read-out: DIZ
[5] = tested on: Staphylococcus aureus; assay: Antibacterial activity against Staphylococcus aureus ATCC 6538P after 24 hrs by two-fold serial dilution method
How it was run: (§2)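 Two-fold serial broth dilution in sterile nutrient broth at 500, 250, 125, 62.5, 31.25, 15.63, 7.82 and 3.91 µg/ml, with dimethylformamide ≤2.5%. Organisms were pre-grown 24 h in broth, and 0.1 ml inoculum was added per 5 ml tube. Tubes were incubated at 37°C, 24 h for bacteria and 48 h for fungi. MIC was taken as the lowest concentration giving no turbidity.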

[6] = tested on: Shigella flexneri; assay: Antibacterial activity against Shigella flexneri ATCC 15391 assessed as diameter of inhibition zone at 1 mg/ml after 24 hrs by cup diffusion method (reference value: 17 mm); details: ATCC 15391, 24 h, read-out: DIZ
[7] = tested on: Staphylococcus aureus; assay: Antibacterial activity against Staphylococcus aureus ATCC 6538P assessed as diameter of inhibition zone at 1 mg/ml after 24 hrs by cup diffusion method (reference value: 15 mm); details: read-out: DIZ
[8] = tested on: Pseudomonas aeruginosa; assay: Antibacterial activity against Pseudomonas aeruginosa ATCC 9027 assessed as diameter of inhibition zone at 1 mg/ml after 24 hrs by cup diffusion method (reference value: 16 mm); details: ATCC 9027, 24 h, read-out: DIZ
[9] = tested on: HOP-62; assay: Cytotoxicity against human HOP62 cells assessed as growth inhibition at 10 uM; details: read-out: GI
[10] = tested on: HOP-92; assay: Cytotoxicity against human HOP92 cells assessed as growth inhibition at 10 uM; details: read-out: GI
[11] = tested on: RPMI-8226; assay: Cytotoxicity against human RPMI8226 cells assessed as growth inhibition at 10 uM; details: read-out: GI; how it was run: as §1
[12] = tested on: UACC-62; assay: Cytotoxicity against human UACC62 cells assessed as growth inhibition at 10 uM; details: read-out: GI
How it was run: (§3)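 Single-dose screen in a sixty-cell human tumour line panel; percent growth of treated cells relative to untreated was read and reported as percentage growth inhibition, shown as a mean graph. Compounds meeting the threshold inhibition criteria went on to five-dose testing.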

[13] = tested on: IGROV-1; assay: Cytotoxicity against human IGROV1 cells assessed as growth inhibition at 10 uM; details: read-out: GI
[14] = tested on: SR; assay: Cytotoxicity against human SR cells assessed as growth inhibition at 10 uM; details: read-out: GI; how it was run: as §1
[15] = Cytotoxicity against human EKVX cells assessed as growth inhibition at 10 uM; details: read-out: GI
[16] = tested on: Shigella flexneri; assay: Antibacterial activity against Shigella flexneri ATCC 15391 after 24 hrs by two-fold serial dilution method relative to ofloxacin
[17] = tested on: NCI-H522; assay: Cytotoxicity against human NCI-H522 cells assessed as growth inhibition at 10 uM; details: read-out: GI; how it was run: as §1
[18] = tested on: A498; assay: Cytotoxicity against human A498 cells assessed as growth inhibition at 10 uM; details: read-out: GI
[19] = tested on: Malme-3M; assay: Cytotoxicity against human MALME-3M cells assessed as growth inhibition at 10 uM; details: read-out: GI
[20] = tested on: SK-MEL-2; assay: Cytotoxicity against human SK-MEL-2 cells assessed as growth inhibition at 10 uM; details: read-out: GI; how it was run: as §1
[21] = tested on: Shigella flexneri; assay: Antibacterial activity against Shigella flexneri ATCC 15391 after 24 hrs by two-fold serial dilution method; details: ATCC 15391, 24 h; how it was run: as §2
[22] = tested on: Pseudomonas aeruginosa; assay: Antibacterial activity against Pseudomonas aeruginosa ATCC 9027 after 24 hrs by two-fold serial dilution method relative to ofloxacin
[23] = tested on: NCI-H460; assay: Cytotoxicity against human NCI-H460 cells assessed as growth inhibition at 10 uM; details: read-out: GI; how it was run: as §1
[24] = tested on: TK-10; assay: Cytotoxicity against human TK10 cells assessed as growth inhibition at 10 uM; details: read-out: GI; how it was run: as §3
[25] = tested on: SF-295; assay: Cytotoxicity against human SF295 cells assessed as growth inhibition at 10 uM; details: read-out: GI; how it was run: as §1
[26] = tested on: MCF7; assay: Cytotoxicity against human MCF7 cells assessed as growth inhibition at 10 uM; details: read-out: GI; how it was run: as §1
[27] = tested on: CAKI-1; assay: Cytotoxicity against human Caki1 cells assessed as growth inhibition at 10 uM; details: read-out: GI
[28] = tested on: PC-3; assay: Cytotoxicity against human PC3 cells assessed as growth inhibition at 10 uM; details: read-out: GI; how it was run: as §1
[29] = tested on: SK-OV-3; assay: Cytotoxicity against human SKOV3 cells assessed as growth inhibition at 10 uM; details: read-out: GI; how it was run: as §1
[30] = tested on: T47D; assay: Cytotoxicity against human T47D cells assessed as growth inhibition at 10 uM; details: read-out: GI; how it was run: as §1
[31] = tested on: CCRF-CEM; assay: Cytotoxicity against human CCRF-CEM cells assessed as growth inhibition at 10 uM; details: read-out: GI
[32] = tested on: M14; assay: Cytotoxicity against human M14 cells assessed as growth inhibition at 10 uM; details: read-out: GI
[33] = tested on: SNB-75; assay: Cytotoxicity against human SNB75 cells assessed as growth inhibition at 10 uM; details: read-out: GI; how it was run: as §1

For CSc1nc(-c2ccco2)c(C#N)c(=O)n1C, which inhibition of growth at 10 µM [1] is on record?
The inhibition of growth at 10 µM was 98.4%.

And the Activity [2]?
The Activity was 50%.

And the inhibition of growth at 10 µM [3]?
The inhibition of growth at 10 µM was 48.8%.

What about the zone of inhibition at 1000 µg/mL [4] of the same molecule?
Its zone of inhibition at 1000 µg/mL is 22 mm.

What about the MIC [5] of the same molecule?
Its MIC is 125 µg/mL (≈ 506 µM).

And the zone of inhibition at 1000 µg/mL [6]?
The zone of inhibition at 1000 µg/mL was 17 mm.

What about the zone of inhibition at 1000 µg/mL [7] of the same molecule?
Its zone of inhibition at 1000 µg/mL is 19 mm.

And the zone of inhibition at 1000 µg/mL [8]?
The zone of inhibition at 1000 µg/mL was 17 mm.

Which results are given for N#Cc1c(N2CCOCC2)nc(=S)[nH]c1-c1ccco1?
inhibition of growth at 10 µM [9]: 64.2%; inhibition of growth at 10 µM [10]: 112%; inhibition of growth at 10 µM [11]: 57%; inhibition of growth at 10 µM [12]: 56.7%; inhibition of growth at 10 µM [13]: 79.3%; inhibition of growth at 10 µM [1]: 121%; inhibition of growth at 10 µM [14]: 82.2%; inhibition of growth at 10 µM [15]: 51.2%; Activity [16]: 60%; inhibition of growth at 10 µM [3]: 59.8%; inhibition of growth at 10 µM [17]: 50.4%; inhibition of growth at 10 µM [18]: 101%; zone of inhibition at 1000 µg/mL [4]: 22 mm; inhibition of growth at 10 µM [19]: 97.8%; inhibition of growth at 10 µM [20]: 63%; MIC [21]: 125 µg/mL (≈ 434 µM); Activity [22]: 60%; inhibition of growth at 10 µM [23]: 49.9%; inhibition of growth at 10 µM [24]: 52.9%; inhibition of growth at 10 µM [25]: 52.6%; inhibition of growth at 10 µM [26]: 73.3%; inhibition of growth at 10 µM [27]: 41.8%; inhibition of growth at 10 µM [28]: 57.4%; inhibition of growth at 10 µM [29]: 45%; zone of inhibition at 1000 µg/mL [6]: 22 mm; zone of inhibition at 1000 µg/mL [7]: 15 mm; inhibition of growth at 10 µM [30]: 81.1%; zone of inhibition at 1000 µg/mL [8]: 16 mm; inhibition of growth at 10 µM [31]: 50.4%; inhibition of growth at 10 µM [32]: 60.2%; inhibition of growth at 10 µM [33]: 84.1%
